Laboratory results published in ChEMBL document CHEMBL1144899, “Influence of phenyl ring disubstitution on bisbenzimidazole and terbenzimidazole cytotoxicity: synthesis and biological evaluation as radioprotectors” (2003).
Where “and” joins values, the source holds several entries; their conditions need not be identical. Equal entries are not always repeated.

Columns and labels:
[1] = In Vitro Cytotoxicity against BMG-1 (Human brain malignant glioma cell line with a DNA index of 0.96; wild type TP 53) using MTT assay at 10 uM at 72 hours; assay type: functional
Method in brief: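 Then MTT at 0.5 mg/mL final for 2 h at 37 °C; formazan dissolved in DMSO; absorbance read at 570 nm against 630 nm reference; results as percent survival.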

[2] = In Vitro Cytotoxicity against BMG-1 (Human brain malignant glioma cell line with a DNA index of 0.96; wild type TP 53) using Macrocolony assay (clonogenicity) at 100 uM at 72 hours; assay type: functional; conditions: read-out: Survival
[3] = (§1) In Vitro Cytotoxicity against BMG-1 (Human glioma cell line with a DNA index of 0.96; wild type TP 53) using Irradiation procedures followed by Macrocolony assay at 10 Gy and 10 (uM); assay type: functional
Method in brief: (§2)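 Exponential BMG-1 (24 h after plating) given 10 μM drug 1 h before irradiation. Co-60 gamma rays at room temperature in growth medium, 0.5–1.2 Gy/min, at 2, 5 or 10 Gy. Cells plated for macrocolony assay, 8–10 days at 37 °C in 5% CO2; crystal violet-stained colonies >50 cells counted; survival as percent of irradiated control at each dose.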

[4] = In Vitro Cytotoxicity against BMG-1 (Human glioma cell line with a DNA index of 0.96; wild type TP 53) using Irradiation procedures followed by Macrocolony assay at 2 Gy and 10 (uM); assay type: functional; method in brief: as §2
[5] = In Vitro Cytotoxicity against BMG-1 (Human glioma cell line with a DNA index of 0.96; wild type TP 53) using Irradiation procedures followed by Macrocolony assay at 5Gy and 10 (uM); assay type: functional; method in brief: as §2
Nucleic Acid [6] = assay: DNA binding property using 100(uM) of calf thymus DNA (CTDNA) and at 10(uM) was determined; assay type: nucleic-acid assay; conditions: Bos taurus
Method in brief: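 Calf thymus DNA (100 μM) with ligand at drug/DNA ratio r = 0.1 (10 μM drug) in 2 mM sodium cacodylate buffer, equilibrated 25 min. Thermal melting by absorbance at 260 nm, heated 25 to 100 °C at 0.5 °C/min; Tm taken as the midpoint of normalized curves, ΔTm relative to DNA alone. UV absorption (200–500 nm) and fluorescence emission spectra also recorded.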

Nucleic Acid [7] = assay: DNA binding property using 100(uM) of calf thymus DNA (CTDNA) and at 100(uM) was determined; assay type: nucleic-acid assay; conditions: Bos taurus
[8] = Percent cell kill against BMG-1 (Human brain malignant glioma cell line with a DNA index of 0.96; wild type TP 53) at 1 hour incubation at 10 (uM)
[9] = Percent cell kill against BMG-1 (Human brain malignant glioma cell line with a DNA index of 0.96; wild type TP 53) at 1 hour incubation at 100 (uM)
[10] = In Vitro Cytotoxicity against BMG-1 (Human brain malignant glioma cell line with a DNA index of 0.96; wild type TP 53) using MTT assay at 100 uM at 24 hours
Homo sapiens = species on record: Homo sapiens; assay: In Vitro Cytotoxicity against BMG-1 (Human glioma cell line with a DNA index of 0.96; wild type TP 53) using MTT assay at 100 uM at 72 hours; No effect on the proliferation kinetics of BMG-1 cells.; assay type: functional, cell-based
[11] = In Vitro Cytotoxicity against BMG-1 (Human brain malignant glioma cell line with a DNA index of 0.96; wild type TP 53) using Macrocolony assay at 10 uM […]; assay type: functional
Method in brief: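 BMG-1 glioma cells in DMEM with 5% fetal calf serum at 37 °C, exponential phase, 24 h after plating. Drug (0.1, 1, 10 or 100 μM) given for 1 h, then washed off. 200–1200 cells plated and grown 8–10 days at 37 °C in 5% CO2. Colonies fixed in methanol and stained with crystal violet; colonies over 50 cells counted and expressed as percent of control.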

[12] = as §1; assay type: functional; remark: listed apart in the source
Method in brief: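 Exponentially growing BMG-1 cells, 24 h after plating, given 10 μM ligand 1 h before irradiation. Co-60 gamma irradiation (2, 5 or 10 Gy) at room temperature in growth medium at 0.5–1.2 Gy/min. Cells then plated and colonies of more than 50 cells counted after 8–10 days. Survival expressed as percent of cells irradiated at the same dose without ligand.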

[13] = In Vitro Cytotoxicity against BMG-1 (Human glioma cell line with a DNA index of 0.96; wild type TP 53) using Irradiation procedures followed by Macrocolony assay at 5Gy and 10 (uM) at 24 hr; assay type: functional; conditions: in the assay text read “growth kinetics” for “Macrocolony assay”
[14] = In Vitro Cytotoxicity against BMG-1 (Human glioma cell line with a DNA index of 0.96; wild type TP 53) using Macrocolony assay (clonogenicity) at 100 uM at 72 hours; assay type: functional; conditions: read-out: Survival

Row | Compound | Killed [1] | viability at 100 µM [2] | Survival [3] | Survival [4] | Survival [5] | Lambda-em (Nucleic Acid [6]) | Lambda-ex (Nucleic Acid [6]) | Lambda-em (Nucleic Acid [7]) | Lambda-ex (Nucleic Acid [7]) | Tm (Nucleic Acid [7]) | ΔTm (Nucleic Acid [7]) | Cell kill % [8] | Cell kill % [9] | Lysis [10] | NA (Homo sapiens) | Protection [11] | Protection [12] | Protection [13] | viability at 100 µM [14]
1 | CCOc1ccc(-c2nc3cc(-c4nc5cc(N6CCN(C)CC6)ccc5[nH]4)ccc3[nH]2)cc1 | 35% | 10% | 15% | 10% | 15% | 500 nm | 340 nm | 484 nm | 354 nm | 76 °C | 6 °C | 55% | 90% | 77% |  |  |  |  | 
2 | COc1ccc(-c2nc3cc(-c4nc5cc(N6CCN(C)CC6)ccc5[nH]4)ccc3[nH]2)cc1OC |  |  |  |  |  | 500 nm | 340 nm | 484 nm | 354 nm | 76.4 °C | 6.4 °C |  | 27% |  | No effect on the proliferation kinetics of BMG-1 cells | 82% | 100% | 84% | 73%
3 | COc1cc(-c2nc3cc(-c4nc5cc(-c6nc7cc(N8CCN(C)CC8)ccc7[nH]6)ccc5[nH]4)ccc3[nH]2)ccc1O |  | 92% | 100% | 24% | 37% | 500 nm | 350 nm | 418 nm and 441 nm | 356 nm and 391 nm | 78 °C | 8 °C |  |  |  | No effect on the proliferation kinetics of BMG-1 cells | 37% |  | 100% | 
